What all share (type): functional
The test system of test [1] is P19. Nature of the test: Cytotoxicity against undifferentiated mouse P19 cells assessed as cell mass at 1 to 100 uM after 24 hrs by SRB assay relative to control. The method, boiled down:
(§1)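 Cell mass by SRB assay in P19 cells (CRL-1825), either undifferentiated (P19SCs) or differentiated (P19dCs). Cells exposed to 1, 10 or 100 µM for 24, 48 or 72 h. Values expressed relative to untreated control. Means ± SD from at least 4 independent measurements, 6 repeats each. Significance vs control at p<0.05.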

Test [2] deals with P19. Nature of the test: Cytotoxicity against undifferentiated mouse P19 cells assessed as cell mass at 1 to 100 uM after 48 hrs by SRB assay relative to control. The method in brief:
as §1

The subject of test [3] is P19. Nature of the test: Cytotoxicity against undifferentiated mouse P19 cells assessed as cell mass at 1 to 100 uM after 72 hrs by SRB assay relative to control. The method in brief:
as §1

Test [4] concerns P19. Nature of the test: Cytotoxicity against differentiated mouse P19 cells assessed as cell mass at 1 to 100 uM after 24 hrs by SRB assay relative to control. The method, boiled down:
as §1

The test system of test [5] is P19. Nature of the test: Cytotoxicity against differentiated mouse P19 cells assessed as cell mass at 1 to 100 uM after 48 hrs by SRB assay relative to control. The method in brief:
as §1

In test [6] the test system is P19. Nature of the test: Cytotoxicity against differentiated mouse P19 cells assessed as cell mass at 1 to 100 uM after 72 hrs by SRB assay relative to control. The method in brief:
as §1

In test [7] the test system is P19. Nature of the test: Cytotoxicity against undifferentiated mouse P19 cells assessed as metabolic activity at 1 to 100 uM after 24 hrs by resazurin assay relative to control. The method, boiled down: (§2)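 Metabolic activity by resazurin reduction in undifferentiated (P19SCs) or differentiated (P19dCs) P19 cells. Exposure to 1, 10 or 100 µM for 24, 48 or 72 h. Read-out relative to untreated control. Significance vs control at p<0.05.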

For test [8], the system named is P19. Nature of the test: Cytotoxicity against undifferentiated mouse P19 cells assessed as metabolic activity at 1 to 100 uM after 48 hrs by resazurin assay relative to control. The method in brief: as §2
Test [9] relates to P19. Nature of the test: Cytotoxicity against undifferentiated mouse P19 cells assessed as metabolic activity at 1 to 100 uM after 72 hrs by resazurin assay relative to control. The method, boiled down:
as §2

For test [10], the system named is P19. Nature of the test: Cytotoxicity against differentiated mouse P19 cells assessed as metabolic activity at 1 to 100 uM after 24 hrs by resazurin assay relative to control. The method in brief: as §2
The test system of test [11] is P19. Nature of the test: Cytotoxicity against differentiated mouse P19 cells assessed as metabolic activity at 1 to 100 uM after 48 hrs by resazurin assay relative to control. The method in brief:
as §2

The subject of test [12] is P19. Nature of the test: Cytotoxicity against differentiated mouse P19 cells assessed as metabolic activity at 1 to 100 uM after 72 hrs by resazurin assay relative to control. The method, boiled down: as §2
Test [13] has as its system P19. Nature of the test: Cytotoxicity against undifferentiated mouse P19 cells assessed as mitochondrial membrane potential at 1 uM after 24 hrs by TMRF dye based fluorescence assay relative to control. The method, boiled down:
(§3)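 Undifferentiated (P19SCs) or differentiated (P19dCs) P19 cells incubated 24 or 72 h with 1 or 100 µM. Mitochondrial membrane potential and mitochondrial superoxide levels measured and expressed relative to untreated control. Means ± SD from 4 independent measurements, at least 4 repeats each. Significance at p<0.05.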

Test [14] has as its system P19. Nature of the test: Cytotoxicity against undifferentiated mouse P19 cells assessed as mitochondrial membrane potential at 100 uM after 24 hrs by TMRF dye based fluorescence assay relative to control. The method, boiled down:
as §3

Test [15] deals with P19. Nature of the test: Cytotoxicity against undifferentiated mouse P19 cells assessed as mitochondrial membrane potential at 1 uM after 72 hrs by TMRF dye based fluorescence assay relative to control. The method in brief:
as §3

The subject of test [16] is P19. Nature of the test: Cytotoxicity against undifferentiated mouse P19 cells assessed as mitochondrial membrane potential at 100 uM after 72 hrs by TMRF dye based fluorescence assay relative to control. The method in brief:
as §3

Test [17] relates to P19. Nature of the test: Cytotoxicity against undifferentiated mouse P19 cells assessed as mitochondrial superoxide anion level at 1 uM after 24 hrs by MitoSox dye based fluorescence assay relative to control. The method, boiled down:
as §3

For test [18], the system named is P19. Nature of the test: Cytotoxicity against undifferentiated mouse P19 cells assessed as mitochondrial superoxide anion level at 100 uM after 24 hrs by MitoSox dye based fluorescence assay relative to control. The method in brief:
as §3

The subject of test [19] is P19. Nature of the test: Cytotoxicity against undifferentiated mouse P19 cells assessed as mitochondrial superoxide anion level at 1 uM after 72 hrs by MitoSox dye based fluorescence assay relative to control. The method, boiled down: as §3
Test [20] has as its system P19. Nature of the test: Cytotoxicity against undifferentiated mouse P19 cells assessed as mitochondrial superoxide anion level at 100 uM after 72 hrs by MitoSox dye based fluorescence assay relative to control. The method, boiled down:
as §3

Test [21] has as its system P19. Nature of the test: Cytotoxicity against differentiated mouse P19 cells assessed as mitochondrial membrane potential at 1 uM after 24 hrs by TMRF dye based fluorescence assay relative to control. The method in brief:
as §3

The test system of test [22] is P19. Nature of the test: Cytotoxicity against differentiated mouse P19 cells assessed as mitochondrial membrane potential at 100 uM after 24 hrs by TMRF dye based fluorescence assay relative to control. The method, boiled down:
as §3

The subject of test [23] is P19. Nature of the test: Cytotoxicity against differentiated mouse P19 cells assessed as mitochondrial membrane potential at 1 uM after 72 hrs by TMRF dye based fluorescence assay relative to control. The method, boiled down: as §3
Test [24] has as its system P19. Nature of the test: Cytotoxicity against differentiated mouse P19 cells assessed as mitochondrial membrane potential at 100 uM after 72 hrs by TMRF dye based fluorescence assay relative to control. The method, boiled down: as §3
Test [25] concerns P19. Nature of the test: Cytotoxicity against differentiated mouse P19 cells assessed as mitochondrial superoxide anion level at 1 uM after 24 hrs by MitoSox dye based fluorescence assay relative to control. The method, boiled down: as §3
Test [26] concerns P19. Nature of the test: Cytotoxicity against differentiated mouse P19 cells assessed as mitochondrial superoxide anion level at 100 uM after 24 hrs by MitoSox dye based fluorescence assay relative to control. The method, boiled down: as §3
The subject of test [27] is P19. Nature of the test: Cytotoxicity against differentiated mouse P19 cells assessed as mitochondrial superoxide anion level at 1 uM after 72 hrs by MitoSox dye based fluorescence assay relative to control. The method in brief: as §3
Test [28] relates to P19. Nature of the test: Cytotoxicity against differentiated mouse P19 cells assessed as mitochondrial superoxide anion level at 100 uM after 72 hrs by MitoSox dye based fluorescence assay relative to control. The method, boiled down:
as §3

Each structure is given as a SMILES string.

With `O=C(c1ccc2c(c1)C(=O)N(CCCO)C2=O)c1ccc2c(c1)C(=O)N(CCCO)C2=O`, the Activity in the test on P19 [1] is given as 106%; in the test on P19 [2] it was 101.5%; in the test on P19 [3], 100%; with P19 [4] it was 110.6%; in the test with P19 [5], 97.9%; with P19 [6] it was 94.7%. The Activity with P19 [7] came to 105%; in the test on P19 [8], 98.1%; in the test on P19 [9] it was 100%; in the test on P19 [10] it was 100.1%; in the test with P19 [11] it was 101.1%; in the test on P19 [12], 98.1%.
In the case of `O=C(c1ccc2c(c1)C(=O)N(c1c[nH]c(=O)[nH]c1=O)C2=O)c1ccc2c(c1)C(=O)N(c1c[nH]c(=O)[nH]c1=O)C2=O`, the Activity with P19 [1] is listed as 115.2%; in the test with P19 [2] it was 99.4%; in the test with P19 [3], 97.4%; in the test on P19 [4], 95.8%; with P19 [5], 88.2%; in the test on P19 [6], 90.8%. Also, the Activity is 113.8% with P19 [7]; 103.2% with P19 [8]; 109.6% in the test on P19 [9]; 116.3% in the test with P19 [10]; 105.3% in the test with P19 [11]; 105% in the test on P19 [12].
With `O=C(c1ccc2c(c1)C(=O)N(CCO)C2=O)c1ccc2c(c1)C(=O)N(CCO)C2=O`, the Activity is 83.9% in the test with P19 [1]; 92.4% with P19 [2]; 106.7% in the test with P19 [3]; 96.2% with P19 [4]; 108.4% in the test on P19 [5]; 80.5% in the test with P19 [6]. In addition, the Activity with P19 [7] is on record as 101.5%; with P19 [8], 107.8%; in the test with P19 [9], 113.8%; with P19 [10], 113.3%; in the test with P19 [11] it was 103.7%; in the test on P19 [12], 99.4%.
On to `O=C(c1ccc2c(c1)C(=O)N(c1ccc(O)cc1)C2=O)c1ccc2c(c1)C(=O)N(c1ccc(O)cc1)C2=O`, for which the Activity with P19 [1] was determined as 90.2%; in the test with P19 [2] it was 81.8%; with P19 [3], 86.8%; in the test with P19 [4] it was 86.7%; with P19 [5] it was 48.5%; with P19 [6] it was 30.9%. Further, the Activity in the test on P19 [7] came out at 88.5%; with P19 [8] it was 74.4%; in the test with P19 [9] it was 79.9%; with P19 [10] it was 96.2%; in the test on P19 [11], 87.4%; in the test with P19 [12] it was 93.8%. Moreover, the Activity in the test on P19 [13] came to 176.1%; with P19 [14], 206.6%; in the test on P19 [15] it was 93%; with P19 [16], 116.7%; in the test on P19 [17], 72.1%; in the test with P19 [18] it was 106.6%. For the same compound, the Activity came out at 78.4% in the test with P19 [19]; 72.5% in the test with P19 [20]; 110.6% in the test on P19 [21]; 65.8% in the test on P19 [22]; 144.7% in the test on P19 [23]; 136.6% in the test on P19 [24]. Also, the Activity with P19 [25] was found to be 75.8%; in the test on P19 [26] it was 113.2%; with P19 [27] it was 138%; in the test with P19 [28], 118.8%.
As to `O=C(c1ccc2c(c1)C(=O)N(c1nc[nH]n1)C2=O)c1ccc2c(c1)C(=O)N(c1nc[nH]n1)C2=O`, the Activity in the test on P19 [1] was determined as 81.2%; in the test on P19 [2], 77.6%; in the test on P19 [3], 45.5%; in the test with P19 [4] it was 93.3%; in the test with P19 [5] it was 96%; with P19 [6] it was 82%. Moreover, the Activity was found to be 92.7% in the test with P19 [7]; 94% in the test with P19 [8]; 53.2% in the test with P19 [9]; 114% in the test with P19 [10]; 96.1% in the test with P19 [11]; 86.5% in the test on P19 [12].
Turning to `O=C(c1ccc2c(c1)C(=O)N(c1ccccc1O)C2=O)c1ccc2c(c1)C(=O)N(c1ccccc1O)C2=O`, the Activity in the test on P19 [1] is given as 103.6%; in the test with P19 [2] it was 102%; in the test on P19 [3], 106.5%; in the test on P19 [4], 95.6%; with P19 [5] it was 93%; in the test on P19 [6], 79.8%. The Activity in the test on P19 [7] turned out to be 103.5%; in the test on P19 [8], 99.7%; in the test on P19 [9] it was 101.2%; in the test on P19 [10], 105%; in the test with P19 [11], 105.3%; in the test with P19 [12] it was 99.4%. Besides, the Activity is on record as 82.2% with P19 [13]; 89.6% with P19 [14]; 81.9% with P19 [15]; 81.6% in the test on P19 [16]; 108.7% with P19 [17]; 108.3% in the test with P19 [18]. The Activity with P19 [19] stood at 115.4%; in the test with P19 [20], 129.9%; with P19 [21], 117.8%; in the test with P19 [22] it was 112%; with P19 [23], 89.4%; in the test on P19 [24] it was 93.3%. Also, the Activity was determined as 111.1% in the test on P19 [25], 168% with P19 [26], 97.8% with P19 [27] and 86% in the test on P19 [28].
